For experiment [1], the target named is Ribosomal protein S6 kinase alpha-6 (Homo sapiens) (UniProt Q9UK32). Description: Inhibition of human RSK4 (1 to 397 residues) expressed in mammalian expression system assessed as enzyme activity at 10 uM by KINOMEScan assay relative to control. Also noted: scale not given: the % may be the effect or the level left. In outline:
(§1)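 In vitro ATP-site competition binding assay across a panel of 456 kinases, with compound tested at 1 and 10 μM.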

Experiment [2] deals with Platelet-derived growth factor receptor beta (Homo sapiens) (UniProt P09619). Kind of experiment: Inhibition of human PDGFRB (582 to 1009 residues) expressed in bacterial expression system assessed as enzyme activity at 1 uM by KINOMEScan assay relative to control. Also noted: scale not given: the % may be the effect or the level left. In outline:
as §1

The target of experiment [3] is Ribosomal protein S6 kinase alpha-6 (Homo sapiens) (UniProt Q9UK32). Description: Inhibition of human RSK4 (1 to 397 residues) expressed in mammalian expression system assessed as enzyme activity at 1 uM by KINOMEScan assay relative to control. Also noted: scale not given: the % may be the effect or the level left. Summed up:
as §1

In experiment [4] the target is Plakophilin-1 (Homo sapiens) (UniProt Q13835). Description: Binding affinity to PKP1 in human NCI-H23 cells at 1 uM by mass spectrometry based pull down assay. The class given is cell-based.
The target in experiment [5] is Src substrate cortactin (Homo sapiens) (UniProt Q14247). Description: Binding affinity to CTTN in human NCI-H358 cells at 1 uM by mass spectrometry based pull down assay. The class given is cell-based.
Experiment [6] concerns the target High mobility group protein B2 (Homo sapiens) (UniProt P26583). Kind of experiment: Binding affinity to HMGB2 in human NCI-H358 cells at 1 uM by mass spectrometry based pull down assay. Format: cell-based.
In experiment [7] the target is Cyclin-dependent kinase 5 (Homo sapiens) (UniProt Q00535). Kind of experiment: Binding affinity to CDK5 in human NCI-H23 cells at 1 uM by mass spectrometry based pull down assay. Format: cell-based.
In experiment [8] the target is WD repeat and HMG-box DNA-binding protein 1 (Homo sapiens) (UniProt O75717). Kind of experiment: Binding affinity to WDHD1 in human NCI-H358 cells at 1 uM by mass spectrometry based pull down assay. Format: cell-based.
Experiment [9] addresses Eukaryotic translation initiation factor 6 (Homo sapiens) (UniProt P56537). Kind of experiment: Binding affinity to EIF6 in human NCI-H358 cells at 1 uM by mass spectrometry based pull down assay. The class given is cell-based.
Experiment [10] addresses Aldehyde dehydrogenase family 16 member A1 (Homo sapiens) (UniProt Q8IZ83). Description: Binding affinity to ALDH16A1 in human NCI-H358 cells at 1 uM by mass spectrometry based pull down assay. Format: cell-based. In outline: (§2)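 NCI-H23 or NCI-H358 cells were grown and lysed. Lysates were incubated overnight at 4 °C with 1 μM biotinylated covalent probe or DMSO, then pulled down on streptavidin beads. Proteins were run on polyacrylamide gels and stained with Coomassie. Bands were excised, digested and identified by mass spectrometry.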

Experiment [11] addresses Fructose-2,6-bisphosphatase TIGAR (Homo sapiens) (UniProt Q9NQ88). Kind of experiment: Binding affinity to TIGAR in human NCI-H23 cells at 1 uM by mass spectrometry based pull down assay. Format: cell-based.
Experiment [12] concerns the target Delta-1-pyrroline-5-carboxylate synthase (Homo sapiens) (UniProt P54886). Kind of experiment: Binding affinity to ALDH18A1 in human NCI-H358 cells at 1 uM by mass spectrometry based pull down assay. Format: cell-based. In outline:
as §2

For experiment [13], the target named is Thioredoxin-dependent peroxide reductase, mitochondrial (Homo sapiens) (UniProt P30048). Kind of experiment: Binding affinity to PRDX3 in human NCI-H23 cells at 1 uM by mass spectrometry based pull down assay. The class given is cell-based.
In experiment [14] the target is Probable ATP-dependent RNA helicase DDX5 (Homo sapiens) (UniProt P17844). Kind of experiment: Binding affinity to DDX5 in human NCI-H23 cells at 1 uM by mass spectrometry based pull down assay. The class given is cell-based.
Sequence of Probable ATP-dependent RNA helicase DDX5 (Homo sapiens) (P17844 whole entry): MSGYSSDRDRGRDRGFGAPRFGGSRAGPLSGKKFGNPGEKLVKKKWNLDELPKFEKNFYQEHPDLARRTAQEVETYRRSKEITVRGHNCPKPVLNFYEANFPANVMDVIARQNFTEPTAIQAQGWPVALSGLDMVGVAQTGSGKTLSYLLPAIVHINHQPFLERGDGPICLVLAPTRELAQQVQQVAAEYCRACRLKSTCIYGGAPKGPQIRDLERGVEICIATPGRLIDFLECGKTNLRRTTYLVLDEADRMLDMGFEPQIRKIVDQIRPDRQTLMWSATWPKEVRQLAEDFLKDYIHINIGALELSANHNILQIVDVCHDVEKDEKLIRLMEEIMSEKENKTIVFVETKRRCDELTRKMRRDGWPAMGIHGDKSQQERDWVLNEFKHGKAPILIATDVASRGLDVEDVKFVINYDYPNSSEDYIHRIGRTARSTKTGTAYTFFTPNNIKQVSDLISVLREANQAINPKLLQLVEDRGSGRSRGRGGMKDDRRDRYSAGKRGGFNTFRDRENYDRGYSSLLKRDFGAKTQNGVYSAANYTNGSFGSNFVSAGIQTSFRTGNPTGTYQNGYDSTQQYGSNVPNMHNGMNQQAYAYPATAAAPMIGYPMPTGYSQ
Experiment [15] addresses UV radiation resistance-associated gene protein (Homo sapiens) (UniProt Q9P2Y5). Kind of experiment: Binding affinity to UVRAG in human NCI-H23 cells at 1 uM by mass spectrometry based pull down assay. Format: cell-based.
The target in experiment [16] is Aldehyde dehydrogenase X, mitochondrial (Homo sapiens) (UniProt P30837). Kind of experiment: Binding affinity to ALDH1B1 in human NCI-H23 cells at 1 uM by mass spectrometry based pull down assay. Format: cell-based. In outline:
as §2

For experiment [17], the target named is Pyruvate dehydrogenase E1 component subunit beta, mitochondrial (Homo sapiens) (UniProt P11177). Description: Binding affinity to PDHB in human NCI-H358 cells at 1 uM by mass spectrometry based pull down assay. Format: cell-based.
Sequence of Pyruvate dehydrogenase E1 component subunit beta, mitochondrial (Homo sapiens) (P11177 whole entry): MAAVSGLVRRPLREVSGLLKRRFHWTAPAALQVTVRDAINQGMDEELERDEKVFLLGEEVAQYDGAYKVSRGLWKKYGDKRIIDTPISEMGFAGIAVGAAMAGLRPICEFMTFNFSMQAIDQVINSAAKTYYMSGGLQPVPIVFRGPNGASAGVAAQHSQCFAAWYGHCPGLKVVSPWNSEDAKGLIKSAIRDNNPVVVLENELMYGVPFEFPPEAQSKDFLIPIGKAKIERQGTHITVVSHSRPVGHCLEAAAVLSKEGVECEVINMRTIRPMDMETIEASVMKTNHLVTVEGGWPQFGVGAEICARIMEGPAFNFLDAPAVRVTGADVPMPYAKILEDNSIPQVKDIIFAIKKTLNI
Experiment [18] addresses Inosine-5'-monophosphate dehydrogenase 2 (Homo sapiens) (UniProt P12268). Kind of experiment: Binding affinity to IMPDH2 in human NCI-H358 cells at 1 uM by mass spectrometry based pull down assay. Format: cell-based.
Experiment [19] deals with Protein LSM12 (Homo sapiens) (UniProt Q3MHD2). Kind of experiment: Binding affinity to LSM12 in human NCI-H23 cells at 1 uM by mass spectrometry based pull down assay. The class given is cell-based.
Sequence of Protein LSM12 (Homo sapiens) (Q3MHD2 whole entry): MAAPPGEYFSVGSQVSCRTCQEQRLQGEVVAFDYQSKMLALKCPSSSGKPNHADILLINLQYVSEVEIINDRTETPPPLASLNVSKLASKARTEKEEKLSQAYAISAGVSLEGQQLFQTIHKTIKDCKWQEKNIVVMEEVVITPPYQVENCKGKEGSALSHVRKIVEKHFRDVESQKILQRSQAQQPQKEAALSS
Experiment [20] concerns the target A-kinase anchor protein 12 (Homo sapiens) (UniProt Q02952). Kind of experiment: Binding affinity to AKAP12 in human NCI-H23 cells at 1 uM by mass spectrometry based pull down assay. Format: cell-based. In outline: as §2
Experiment [21] addresses Tensin-3 (Homo sapiens) (UniProt Q68CZ2). Kind of experiment: Binding affinity to TNS3 in human NCI-H358 cells at 1 uM by mass spectrometry based pull down assay. The class given is cell-based.
Experiment [22] has as its target Signal recognition particle 19 kDa protein (Homo sapiens) (UniProt P09132). Description: Binding affinity to SRP19 in human NCI-H23 cells at 1 uM by mass spectrometry based pull down assay. Format: cell-based.
Experiment [23] has as its target T1, Non-receptor tyrosine-protein kinase TNK1 (Homo sapiens) (UniProt Q13470).
T1 sequence (whole entry): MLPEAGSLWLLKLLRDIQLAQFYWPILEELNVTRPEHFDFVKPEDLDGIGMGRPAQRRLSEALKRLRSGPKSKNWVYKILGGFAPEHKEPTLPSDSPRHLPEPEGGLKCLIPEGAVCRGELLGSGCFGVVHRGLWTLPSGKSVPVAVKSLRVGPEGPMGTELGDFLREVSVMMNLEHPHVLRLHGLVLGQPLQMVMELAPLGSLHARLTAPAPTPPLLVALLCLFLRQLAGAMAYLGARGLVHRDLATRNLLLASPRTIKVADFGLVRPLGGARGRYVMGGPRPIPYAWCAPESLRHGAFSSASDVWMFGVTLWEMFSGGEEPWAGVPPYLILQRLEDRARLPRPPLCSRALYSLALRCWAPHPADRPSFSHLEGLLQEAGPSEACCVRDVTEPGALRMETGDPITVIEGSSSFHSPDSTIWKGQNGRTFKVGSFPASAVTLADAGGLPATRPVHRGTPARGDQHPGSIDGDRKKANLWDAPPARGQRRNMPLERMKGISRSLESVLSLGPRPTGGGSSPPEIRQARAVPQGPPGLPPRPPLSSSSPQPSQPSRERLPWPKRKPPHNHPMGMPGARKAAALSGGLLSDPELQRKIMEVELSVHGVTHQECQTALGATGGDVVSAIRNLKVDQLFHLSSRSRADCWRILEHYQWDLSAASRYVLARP
Description: Binding affinity to TNK1 in human NCI-H358 cells at 1 uM by mass spectrometry based pull down assay. Format: cell-based.

Experiment [24] addresses NAD(P)H dehydrogenase [quinone] 1 (Homo sapiens) (UniProt P15559). Description: Binding affinity to NQO1 in human NCI-H23 cells at 1 uM by mass spectrometry based pull down assay. Format: cell-based.

The source made the active and inactive calls. The calls are words filed in the database; no cut-off is given here.

Sequence of Ribosomal protein S6 kinase alpha-6 (Homo sapiens) (Q9UK32 whole entry, the tested form may be a part): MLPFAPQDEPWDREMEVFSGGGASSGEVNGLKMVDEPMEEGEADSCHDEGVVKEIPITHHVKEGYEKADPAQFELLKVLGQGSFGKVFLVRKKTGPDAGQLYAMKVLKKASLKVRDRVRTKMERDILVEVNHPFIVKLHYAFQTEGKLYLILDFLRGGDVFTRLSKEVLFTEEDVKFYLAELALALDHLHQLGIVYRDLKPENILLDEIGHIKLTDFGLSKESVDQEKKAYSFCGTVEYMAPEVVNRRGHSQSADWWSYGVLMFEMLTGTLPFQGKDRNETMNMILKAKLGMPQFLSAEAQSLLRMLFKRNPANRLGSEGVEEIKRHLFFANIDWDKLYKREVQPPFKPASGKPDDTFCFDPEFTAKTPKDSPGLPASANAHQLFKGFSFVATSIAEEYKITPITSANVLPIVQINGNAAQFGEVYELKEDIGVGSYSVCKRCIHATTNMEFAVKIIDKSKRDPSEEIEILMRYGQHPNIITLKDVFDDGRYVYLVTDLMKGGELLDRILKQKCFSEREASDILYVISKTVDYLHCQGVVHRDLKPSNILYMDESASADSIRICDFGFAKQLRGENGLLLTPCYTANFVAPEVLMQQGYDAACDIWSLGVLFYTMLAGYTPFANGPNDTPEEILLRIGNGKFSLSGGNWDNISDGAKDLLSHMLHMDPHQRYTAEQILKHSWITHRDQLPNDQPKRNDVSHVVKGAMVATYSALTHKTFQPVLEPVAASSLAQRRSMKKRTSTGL
Sequence of Aldehyde dehydrogenase family 16 member A1 (Homo sapiens) (Q8IZ83 whole entry): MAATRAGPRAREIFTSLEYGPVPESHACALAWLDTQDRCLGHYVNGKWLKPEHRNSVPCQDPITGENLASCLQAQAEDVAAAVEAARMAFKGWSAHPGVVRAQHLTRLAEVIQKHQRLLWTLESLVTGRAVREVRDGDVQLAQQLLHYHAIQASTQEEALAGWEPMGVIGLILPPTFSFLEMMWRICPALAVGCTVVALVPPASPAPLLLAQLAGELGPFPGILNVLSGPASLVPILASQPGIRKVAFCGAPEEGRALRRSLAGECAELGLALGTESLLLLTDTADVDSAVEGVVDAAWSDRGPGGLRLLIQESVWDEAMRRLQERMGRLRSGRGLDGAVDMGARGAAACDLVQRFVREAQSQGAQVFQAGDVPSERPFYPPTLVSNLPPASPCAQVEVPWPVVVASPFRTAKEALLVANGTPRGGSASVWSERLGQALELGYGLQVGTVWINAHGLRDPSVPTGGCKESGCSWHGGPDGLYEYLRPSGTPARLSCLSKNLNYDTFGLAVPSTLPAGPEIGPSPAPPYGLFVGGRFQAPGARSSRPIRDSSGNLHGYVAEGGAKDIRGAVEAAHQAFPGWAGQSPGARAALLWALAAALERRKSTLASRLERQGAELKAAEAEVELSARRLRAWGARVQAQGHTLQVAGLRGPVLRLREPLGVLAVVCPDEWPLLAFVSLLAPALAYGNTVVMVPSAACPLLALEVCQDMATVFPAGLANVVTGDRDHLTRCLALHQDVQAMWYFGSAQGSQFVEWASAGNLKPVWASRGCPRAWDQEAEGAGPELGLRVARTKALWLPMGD
Sequence of Delta-1-pyrroline-5-carboxylate synthase (Homo sapiens) (P54886 whole entry): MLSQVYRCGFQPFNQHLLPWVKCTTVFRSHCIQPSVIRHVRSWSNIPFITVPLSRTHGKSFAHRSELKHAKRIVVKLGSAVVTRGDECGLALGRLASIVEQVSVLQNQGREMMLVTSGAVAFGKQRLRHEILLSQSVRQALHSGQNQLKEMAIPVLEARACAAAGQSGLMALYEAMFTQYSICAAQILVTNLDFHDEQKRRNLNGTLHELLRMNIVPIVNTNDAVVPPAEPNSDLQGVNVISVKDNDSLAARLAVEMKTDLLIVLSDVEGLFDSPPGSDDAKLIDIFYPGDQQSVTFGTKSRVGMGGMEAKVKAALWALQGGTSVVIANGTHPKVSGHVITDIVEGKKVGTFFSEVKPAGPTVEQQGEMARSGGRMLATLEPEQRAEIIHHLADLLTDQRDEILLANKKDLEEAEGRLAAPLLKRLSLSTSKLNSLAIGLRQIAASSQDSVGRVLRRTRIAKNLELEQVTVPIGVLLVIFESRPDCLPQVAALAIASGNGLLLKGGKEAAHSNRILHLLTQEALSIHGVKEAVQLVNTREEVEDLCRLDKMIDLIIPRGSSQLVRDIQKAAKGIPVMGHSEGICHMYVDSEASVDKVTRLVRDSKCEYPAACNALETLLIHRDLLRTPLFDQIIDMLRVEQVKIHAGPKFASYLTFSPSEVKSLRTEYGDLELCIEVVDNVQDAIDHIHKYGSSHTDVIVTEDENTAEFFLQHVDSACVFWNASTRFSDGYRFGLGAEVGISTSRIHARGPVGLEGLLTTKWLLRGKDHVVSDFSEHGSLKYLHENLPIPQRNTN
Sequence of UV radiation resistance-associated gene protein (Homo sapiens) (Q9P2Y5 whole entry): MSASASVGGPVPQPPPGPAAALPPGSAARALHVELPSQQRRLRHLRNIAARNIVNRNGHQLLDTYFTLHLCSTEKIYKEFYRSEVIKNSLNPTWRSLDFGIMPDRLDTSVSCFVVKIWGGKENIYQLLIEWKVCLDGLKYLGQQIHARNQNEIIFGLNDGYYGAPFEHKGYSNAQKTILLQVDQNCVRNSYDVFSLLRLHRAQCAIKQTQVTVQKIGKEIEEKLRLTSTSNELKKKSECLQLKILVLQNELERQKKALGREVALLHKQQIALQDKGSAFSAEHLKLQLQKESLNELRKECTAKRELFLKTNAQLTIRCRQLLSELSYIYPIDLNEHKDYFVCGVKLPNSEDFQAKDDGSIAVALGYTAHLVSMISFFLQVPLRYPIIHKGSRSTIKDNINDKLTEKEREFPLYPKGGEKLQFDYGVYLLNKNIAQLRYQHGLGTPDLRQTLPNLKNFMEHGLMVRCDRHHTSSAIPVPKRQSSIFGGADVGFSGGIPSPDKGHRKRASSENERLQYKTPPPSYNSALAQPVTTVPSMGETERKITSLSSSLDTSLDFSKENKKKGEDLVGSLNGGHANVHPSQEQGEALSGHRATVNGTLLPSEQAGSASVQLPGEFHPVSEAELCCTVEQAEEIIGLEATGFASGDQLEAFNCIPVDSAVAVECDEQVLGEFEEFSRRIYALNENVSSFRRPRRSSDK
Sequence of Inosine-5'-monophosphate dehydrogenase 2 (Homo sapiens) (P12268 2-514 limits assumed): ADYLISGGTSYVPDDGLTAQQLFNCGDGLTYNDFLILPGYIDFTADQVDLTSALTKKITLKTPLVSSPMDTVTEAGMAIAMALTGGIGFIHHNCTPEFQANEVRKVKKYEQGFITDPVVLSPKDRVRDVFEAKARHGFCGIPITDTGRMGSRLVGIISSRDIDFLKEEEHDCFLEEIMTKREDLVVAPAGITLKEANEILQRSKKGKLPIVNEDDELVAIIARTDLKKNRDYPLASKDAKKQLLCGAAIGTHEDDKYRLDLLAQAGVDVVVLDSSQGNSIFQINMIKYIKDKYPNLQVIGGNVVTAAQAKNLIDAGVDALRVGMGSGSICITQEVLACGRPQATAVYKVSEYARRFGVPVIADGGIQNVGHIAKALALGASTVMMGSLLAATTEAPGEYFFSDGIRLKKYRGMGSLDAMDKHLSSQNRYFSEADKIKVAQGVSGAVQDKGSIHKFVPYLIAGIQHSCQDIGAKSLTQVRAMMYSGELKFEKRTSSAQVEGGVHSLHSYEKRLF
Sequence of Signal recognition particle 19 kDa protein (Homo sapiens) (P09132 whole entry): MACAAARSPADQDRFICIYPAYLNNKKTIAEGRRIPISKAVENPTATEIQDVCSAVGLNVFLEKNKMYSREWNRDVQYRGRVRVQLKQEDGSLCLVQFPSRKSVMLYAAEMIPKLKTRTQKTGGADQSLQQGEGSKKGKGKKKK

On to `COc1cc(O)c2c(c1)/C=C/C[C@H](O)[C@H](O)C(=O)/C=C\C[C@H](C)OC2=O`, for which the Activity is 3% in [1], 1.5% in experiment [2] and 34% in [3].

`C=CC(=O)Nc1ccccc1Nc1nc(Nc2ccc(N3CCN(CCOCCOCCOCCNC(=O)CCCC[C@@H]4SC[C@@H]5NC(=O)N[C@@H]54)CC3)cc2)ncc1Cl`: the outcome in [4], in experiment [5], in [6], in [7], in experiment [8] and in [9] was Active. Moreover, the outcome in experiment [10], in experiment [11], in [12], in experiment [13], in experiment [14] and in experiment [15] was Active. The result in experiment [16], in [17], in experiment [18], in [19], in experiment [20] and in experiment [21] was Active. The outcome in [22], in [23] and in experiment [24] was Active.

The values above are taken from ChEMBL document CHEMBL4118021, “Studies of TAK1-centered polypharmacology with novel covalent TAK1 inhibitors” (Bioorg Med Chem, 2017).
